Laboratory results: ChEMBL document CHEMBL2417468, “4β-[4'-(1-(Aryl)ureido)benzamide]podophyllotoxins as DNA topoisomerase I and IIα inhibitors and apoptosis inducing agents” (2013)
Activity calls are given as the source filed them. No cut-off for these calls is given here.

Experiments:
[1] = system: MDA-MB-231; test: Cytotoxicity against human MDA-MB-231 cells assessed as cell viability at <0.5 to 1 uM after 24 hrs by MTT assay; format: functional, cell-based
Summary of the method: (§1)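 Colo-205 (RPMI, 10% FCS) and MDA-MB-231 (DMEM, 2 mM glutamax, 10% FCS, penicillin/streptomycin) seeded at 1 104 cells/well, 18 h preincubation; fresh medium with compound at 0.5, 1, 2 and 4 µM for 24 h at 37 °C; MTT 2 h, formazan solubilised, OD 570 nm; DMSO ≤0.25%, DMSO-only wells as untreated control.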

[2] = system: A549; test: Growth inhibition of human A549 cells after 48 hrs by sulforhodamine B assay; format: functional
[3] = (§2) Growth inhibition of human Gurav cells after 48 hrs by sulforhodamine B assay; format: functional
[4] = system: A2780; test: Growth inhibition of human A2780 cells after 48 hrs by sulforhodamine B assay; format: functional
[5] = system: MCF7; test: Growth inhibition of human MCF7 cells after 48 hrs by sulforhodamine B assay; format: functional; conditions: MCF7, 48 h
[6] = (§3) Growth inhibition of human DWD cells after 48 hrs by sulforhodamine B assay; format: functional
[7] = system: COLO 205; test: Cytotoxicity against human COLO205 cells assessed as reduction in cellular ATP level at 2 uM after 24 hrs by bioluminescence assay; format: functional, cell-based
Summary of the method: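 Colo-205 cells exposed 24 h at 2 µM, lysed in ice-cold RIPA, debris spun off at 4 °C; intracellular ATP in supernatant by luciferin-luciferase bioluminescence kit; three independent experiments, mean ± S.D., untreated control.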

[8] = system: ZR-75-1; test: Growth inhibition of human ZR-75-1 cells after 48 hrs by sulforhodamine B assay; format: functional; conditions: ZR-75-1, 48 h
[9] = system: SiHa; test: Growth inhibition of human SiHa cells after 48 hrs by sulforhodamine B assay; format: functional
[10] = system: MDA-MB-231; test: Cytotoxicity against human MDA-MB-231 cells assessed as cell viability at 2 to 4 uM after 24 hrs by MTT assay; format: functional, cell-based; summary of the method: as §1
[11] = system: HOP-62; test: Growth inhibition of human HOP62 cells after 48 hrs by sulforhodamine B assay; format: functional
[12] = system: COLO 205; test: Cytotoxicity against human COLO205 cells assessed as cell viability at <0.5 to 1 uM after 24 hrs by MTT assay; format: functional, cell-based; summary of the method: as §1
[13] = system: COLO 205; test: Cytotoxicity against human COLO205 cells assessed as viable cells at 2 uM after 24 hrs by trypan blue exclusion assay; format: functional, cell-based
Summary of the method: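 Colo-205 cells treated 24 h at 1, 2 and 4 µM, trypsinised, mixed with 0.4% trypan blue (10 µl per 100 µl cells), counted on haemocytometer; percentage dead cells calculated; triplicate samples.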

[14] = system: COLO 205; test: Induction of apoptosis in human COLO205 cells assessed as caspase-3 activation at 2 uM after 24 hrs by ELISA; format: functional, cell-based
Summary of the method: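 Colo-205 cells exposed 24 h at 2 µM; lysates in 2X reaction buffer with DTT plus caspase substrate, 1 h at 37 °C; fluorescence read at ex 400/em 505 nm; three independent experiments, mean ± S.D., versus untreated control.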

[15] = target: DNA topoisomerase 2-alpha (Homo sapiens) (UniProt P11388); test: Inhibition of human topoisomerase 2alpha-mediated relaxation of supercoiled pBR322 DNA at 2 uM after 30 mins by agarose gel electrophoresis
Summary of the method: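 Purified human topoisomerase IIα (4 units) with 200 ng supercoiled pBR322 and compound at 2 µM, 30 min at 30 °C in 10 mM Tris-HCl pH 7.9, 50 mM NaCl, 5 mM MgCl2, 1 mM EDTA, 1 mM ATP, 15 µg/mL BSA; EDTA-stopped; 1% agarose gel in TAE, ethidium bromide, UV visualisation.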

[16] = system: KB; test: Growth inhibition of human KB cells after 48 hrs by sulforhodamine B assay; format: functional
[17] = system: COLO 205; test: Cell cycle arrest in human COLO205 cells assessed as accumulation at G2/M phase at 2 uM after 24 hrs by propidium iodide staining-based FACS flow cytometric analysis (reference value: 29.52%); format: functional
[18] = system: COLO 205; test: Induction of apoptosis in human COLO205 cells assessed as caspase-3 activation at 2 uM after 24 hrs by Western blotting analysis; format: functional, cell-based
Summary of the method: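 Colo-205 cells grown to 80% confluency, 2 µM final for 24 h; RIPA lysates with protease inhibitors, Bradford-quantified, 50 µg protein per lane on 12% SDS-PAGE, PVDF transfer, probed overnight at 4 °C for active caspase-3, β-actin as loading control, chemiluminescent detection.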

[19] = system: COLO 205; test: Cell cycle arrest in human COLO205 cells assessed as accumulation at G0/G1 phase at 2 uM after 24 hrs by propidium iodide staining-based FACS flow cytometric analysis (reference value: 65.23%); format: functional
[20] = system: COLO 205; test: Cytotoxicity against human COLO205 cells assessed as cell viability at 2 to 4 uM after 24 hrs by MTT assay; format: functional, cell-based; summary of the method: as §1
[21] = system: COLO 205; test: Cell cycle arrest in human COLO205 cells assessed as accumulation at S phase at 2 uM after 24 hrs by propidium iodide staining-based FACS flow cytometric analysis (reference value: 4.21%); format: functional
[22] = system: COLO 205; test: Growth inhibition of human COLO205 cells after 48 hrs by sulforhodamine B assay; format: functional
[23] = system: DWD; test: as §3; format: functional
[24] = system: Gurav; test: as §2; format: functional

Sequence of DNA topoisomerase 2-alpha (Homo sapiens) (P11388 whole entry): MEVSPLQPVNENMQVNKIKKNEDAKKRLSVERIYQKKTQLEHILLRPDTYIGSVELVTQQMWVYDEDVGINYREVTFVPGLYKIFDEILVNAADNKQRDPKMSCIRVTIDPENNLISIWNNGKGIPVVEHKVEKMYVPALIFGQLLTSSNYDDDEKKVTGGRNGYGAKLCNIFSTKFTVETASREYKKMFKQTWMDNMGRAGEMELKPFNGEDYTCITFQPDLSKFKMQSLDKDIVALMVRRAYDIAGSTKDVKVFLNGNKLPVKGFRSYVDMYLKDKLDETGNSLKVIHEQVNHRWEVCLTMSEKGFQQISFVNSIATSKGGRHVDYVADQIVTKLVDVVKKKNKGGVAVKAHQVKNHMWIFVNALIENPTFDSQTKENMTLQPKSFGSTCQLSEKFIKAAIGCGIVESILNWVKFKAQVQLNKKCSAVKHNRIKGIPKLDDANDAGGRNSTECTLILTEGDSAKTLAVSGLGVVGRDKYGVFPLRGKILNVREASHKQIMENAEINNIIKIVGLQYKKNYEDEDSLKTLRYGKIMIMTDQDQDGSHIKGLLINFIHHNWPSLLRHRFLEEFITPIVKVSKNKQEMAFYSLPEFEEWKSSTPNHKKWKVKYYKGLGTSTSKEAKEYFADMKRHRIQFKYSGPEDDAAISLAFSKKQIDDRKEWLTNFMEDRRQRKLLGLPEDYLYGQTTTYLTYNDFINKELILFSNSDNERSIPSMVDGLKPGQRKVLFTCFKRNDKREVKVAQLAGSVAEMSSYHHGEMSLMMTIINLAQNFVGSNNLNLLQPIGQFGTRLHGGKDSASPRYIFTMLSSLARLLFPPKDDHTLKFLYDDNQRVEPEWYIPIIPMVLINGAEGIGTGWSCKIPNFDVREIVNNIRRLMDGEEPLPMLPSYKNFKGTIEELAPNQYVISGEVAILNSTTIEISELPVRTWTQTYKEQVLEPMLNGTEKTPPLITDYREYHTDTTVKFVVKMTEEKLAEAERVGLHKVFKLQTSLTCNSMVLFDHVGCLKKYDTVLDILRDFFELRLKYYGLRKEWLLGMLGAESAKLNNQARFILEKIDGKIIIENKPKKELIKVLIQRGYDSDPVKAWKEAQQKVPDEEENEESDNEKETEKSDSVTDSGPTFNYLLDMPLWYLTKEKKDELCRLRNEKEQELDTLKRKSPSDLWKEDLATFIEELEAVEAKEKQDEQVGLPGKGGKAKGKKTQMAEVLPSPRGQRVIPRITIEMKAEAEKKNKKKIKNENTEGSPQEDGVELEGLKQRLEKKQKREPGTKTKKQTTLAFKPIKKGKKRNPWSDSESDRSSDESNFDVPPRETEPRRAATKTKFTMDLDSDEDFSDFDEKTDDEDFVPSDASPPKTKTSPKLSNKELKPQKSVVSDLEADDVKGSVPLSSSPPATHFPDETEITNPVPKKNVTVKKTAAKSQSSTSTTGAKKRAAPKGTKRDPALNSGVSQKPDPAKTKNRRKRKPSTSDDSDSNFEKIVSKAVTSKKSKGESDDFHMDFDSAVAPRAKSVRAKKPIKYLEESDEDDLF

Structure (SMILES) | Activity [1] | GI50 ([2]; A549, 48 h) | GI50 [3] | GI50 ([4]; A2780, 48 h) | GI50 [5] | GI50 [6] | Activity [7] | GI50 [8] | GI50 [9] | Activity [10] | GI50 ([11]; HOP-62, 48 h) | Activity [12] | Activity [13] | Activity [14] | Inhibition of relaxation (qualitative call) [15] | GI50 [16] | Activity [17] | Activity [18] | Activity [19] | GI50 ([22]; COLO 205, 48 h) | further results
COc1ccc(NC(=O)Nc2ccc(C(=O)N[C@@H]3c4cc5c(cc4[C@@H](c4cc(OC)c(OC)c(OC)c4)[C@H]4C(=O)OC[C@@H]43)OCO5)cc2)cc1 | inactive | 1500 nM | 240 nM | 1350 nM | 1100 nM | 1700 nM | Active | 180 nM | inactive | Active | 120 nM | inactive | Active | Active | Active | 2310 nM | 17.88% | Active | 76.61% | 20 nM | Activity [20]: Active; Percent of cells in S phase [21]: 5.09%
COc1cc([C@@H]2c3cc4c(cc3[C@@H](NC(=O)c3ccc(NC(=O)Nc5cc(C)cc(C)c5)cc3)[C@H]3COC(=O)[C@H]23)OCO4)cc(OC)c1OC |  |  | 2700 nM |  | 150 nM | 1600 nM |  | 2910 nM | inactive |  |  |  |  |  |  | 2310 nM |  |  |  |  | GI50 [2]: inactive; GI50 [4]: inactive; GI50 [11]: inactive; GI50 [22]: inactive
COc1cc([C@@H]2c3cc4c(cc3[C@@H](NC(=O)c3ccc(NC(=O)NCCBr)cc3)[C@H]3COC(=O)[C@H]23)OCO4)cc(OC)c1OC | inactive | 100 nM | 1850 nM | 140 nM | 140 nM | 170 nM | Active | 160 nM | 210 nM | Active | 100 nM | inactive | Active | Active | Active | inactive | 19.94% | Active | 74.1% | 10 nM | Activity [20]: Active; Percent of cells in S phase [21]: 5.96%
COc1cc([C@@H]2c3cc4c(cc3[C@@H](NC(=O)c3ccc(NC(=O)Nc5cccc6ccccc56)cc3)[C@H]3COC(=O)[C@H]23)OCO4)cc(OC)c1OC |  | 2010 nM | 2900 nM | 2220 nM | 110 nM |  |  | 2000 nM | 2300 nM |  |  |  |  |  |  | inactive |  |  |  | 2230 nM | GI50 [23]: inactive; GI50 [11]: inactive
COc1cc([C@@H]2c3cc4c(cc3[C@@H](NC(=O)c3ccc(NC(=O)Nc5cccc(Cl)c5)cc3)[C@H]3COC(=O)[C@H]23)OCO4)cc(OC)c1OC |  |  | 2010 nM | 2800 nM | 2600 nM | 2300 nM |  | 2900 nM | inactive |  | 2500 nM |  |  |  |  | inactive |  |  |  | 2600 nM | GI50 [2]: inactive
COc1cc([C@@H]2c3cc4c(cc3[C@@H](NC(=O)c3ccc(NC(=O)Nc5ccc(F)c(Cl)c5)cc3)[C@H]3COC(=O)[C@H]23)OCO4)cc(OC)c1OC |  | 1500 nM |  |  | 120 nM | 2610 nM |  | 2900 nM | inactive |  | 2710 nM |  |  |  |  | 2010 nM |  |  |  | 2520 nM | GI50 [24]: inactive; GI50 [4]: inactive
COc1cc([C@@H]2c3cc4c(cc3[C@@H](NC(=O)c3ccc(NC(=O)NCc5ccco5)cc3)[C@H]3COC(=O)[C@H]23)OCO4)cc(OC)c1OC |  | 2620 nM |  | 2300 nM | 2900 nM | 2500 nM |  | 2600 nM | inactive |  |  |  |  |  |  | 1930 nM |  |  |  | 2340 nM | GI50 [24]: inactive; GI50 [11]: inactive
COc1cc([C@@H]2c3cc4c(cc3[C@@H](NC(=O)c3ccc(NC(=O)Nc5ccc(Br)s5)cc3)[C@H]3COC(=O)[C@H]23)OCO4)cc(OC)c1OC |  | 1400 nM |  | 2100 nM | 120 nM | 100 nM |  | 2400 nM | 2900 nM |  | 2600 nM |  |  |  |  | 2500 nM |  |  |  |  | GI50 [24]: inactive; GI50 [22]: inactive
COc1cccc2c1C(=O)c1c(O)c3c(c(O)c1C2=O)C[C@@](O)(C(=O)CO)C[C@@H]3O[C@H]1C[C@H](N)[C@H](O)[C@H](C)O1 [DOXORUBICIN] |  |  | 170 nM | 160 nM | 170 nM | 100 nM |  |  | 170 nM |  | 140 nM |  |  |  |  | 170 nM |  |  |  | 140 nM | 
COc1cc([C@@H]2c3cc4c(cc3[C@@H](NC(=O)c3ccc(NC(=O)NCCCl)cc3)[C@H]3COC(=O)[C@H]23)OCO4)cc(OC)c1OC | inactive | 1120 nM | 100 nM | 1300 nM | 100 nM | 1600 nM | Active | 2900 nM | inactive | Active | 120 nM | inactive | Active | Active | Active | 210 nM | 18.15% | Active | 76.22% | 10 nM | Activity [20]: Active; Percent of cells in S phase [21]: 5.62%
